Series [1] relates to Plasmodium falciparum. Briefly: Antiplasmodial activity after 24 hrs against chloroquine-sensitive Plasmodium falciparum Nigerian by [3H]hypoxanthine uptake. The class given is functional, organism-based. The procedure, abridged: (§1)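 P. falciparum continuously cultured in human O± red cells, 1% hematocrit, RPMI 1640 with 25 mM Hepes, 30 mM NaHCO3, 5% human AB+ serum. Cultures synchronized daily by gelatine flotation and 5% sorbitol lysis. Tested mostly at ring stage, 0.5-1% parasitemia. DMSO stocks diluted serum-free to final 50-0.01 µg/mL (DMSO ≤1%). Three experiments in triplicate. IC50 read graphically from concentration versus percent inhibition curves.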

Series [2] relates to Plasmodium falciparum. Briefly: Antiplasmodial activity after 72 hrs against chloroquine-sensitive Plasmodium falciparum Nigerian by [3H]hypoxanthine uptake. The format is functional, organism-based. The procedure, abridged: as §1
Series [3] concerns Plasmodium falciparum. Briefly: Antiplasmodial activity after 24 hrs against chloroquine-resistant Plasmodium falciparum FcM29 by [3H]hypoxanthine uptake. The class given is functional, organism-based. The procedure, abridged: as §1
Series [4] has as its system Plasmodium falciparum. Briefly: Antiplasmodial activity against chloroquine-resistant Plasmodium falciparum FcM29 after 72 hrs by [3H]hypoxanthine uptake. The class given is functional, organism-based. The procedure, abridged: as §1
Series [5] can be described thus: Cytotoxicity against human HeLa cells after 24 hrs by [3H]hypoxanthine incorporation assay. The format is cell-based. The note with it: read-out: ED50. The procedure, abridged:
(§2)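 HeLa cells grown in RPMI 1640 with 25 mM Hepes, 30 mM NaHCO3 and 5% fetal calf serum. After trypsinization, cells were seeded at 2×10^4 cells/well. Compounds were taken from 10 mg/mL DMSO stocks and diluted in serum-free medium to final 100–0.02 μg/mL (DMSO ≤1% final). Growth was read by [3H]-hypoxanthine incorporation at 24 and 72 h against untreated wells. Three experiments, each in triplicate.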

The nature of series [6]: Cytotoxicity against human HeLa cells after 72 hrs by [3H]hypoxanthine incorporation assay. The format is cell-based. To be noted: read-out: ED50. The procedure, abridged:
as §2

Series [7] can be described thus: Selectivity index, ratio of ED50 for human HeLa cells to IC50 for Plasmodium falciparum Nigerian after 24 hrs by [3H]hypoxanthine incorporation assay. The format is functional. The procedure, abridged:
(§3)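 Ratio of HeLa ED50 to P. falciparum Nigerian-strain IC50 at the same exposure time (24 or 72 h). For the parasite, ring-stage cultures synchronized by gelatine flotation and sorbitol were used at 0.5–1% parasitemia and 1% hematocrit in human red cells with 5% AB+ serum. Compounds ran at final 50–0.01 μg/mL. Growth was read by [3H]-hypoxanthine incorporation, and IC50 was read graphically from inhibition curves.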

The nature of series [8]: Selectivity index, ratio of ED50 for human HeLa cells to IC50 for Plasmodium falciparum Nigerian after 72 hrs by [3H]hypoxanthine incorporation assay. The format is functional. The procedure, abridged:
as §3

The IC50 is the concentration at which inhibition is half-maximal. Low values mean inhibition by little substance, high ones a need for much substance.

Structures are written as SMILES.

For `Cn1c2c(O)cccc2c(=O)c2c(O)cc3c(c21)C=CC(C)(C)O3`, the IC50 is 11.1 µM in series [1], 8.7 µM in series [2], 10.2 µM in series [3] and 6.8 µM in series [4]. Besides, in series [5], the CC50 at 24 h was found to be 85.5 µM. In addition, in series [6], the CC50 at 72 h was 78 µM. Besides, the figures for the Ratio in series [7] and in series [8] were 7.7 and 9, respectively.
As for `CC(C)=CCc1c(O)cc2c(c1O)c(=O)c1c(CC=C(C)C)ccc(O)c1n2C`, the IC50 came to 5.3 µM in series [1], 5.6 µM in series [2], 7.9 µM in series [3] and 7.1 µM in series [4]. In addition, in series [5], the CC50 at 24 h came to 47.2 µM. Moreover, the CC50 at 72 h in series [6] is 52.2 µM. Moreover, the Ratio in series [7] was 9; in series [8], 9.4.
Regarding `CCN(CC)CCCC(C)Nc1ccnc2cc(Cl)ccc12` (centres undefined) [CHLOROQUINE PHOSPHATE], the CC50 at 24 h in series [5] is over 100 µM. Moreover, the CC50 at 72 h in series [6] was over 100 µM.
On to `COc1c(O)cc(O)c2c(=O)c3cccc(O)c3n(C)c12` [CITRUSININE-II], for which the 50% inhibitory concentration (IC50) in series [1] worked out at 33 µM; in series [2], 20.1 µM; in series [3], 27.1 µM; in series [4], 20.5 µM. Further, in series [5], the CC50 at 24 h turned out to be 16.8 µM. The CC50 at 72 h in series [6] was 35.1 µM. In addition, the Ratio in series [7] is on record as 0.5; in series [8] it was 1.8.
Consider `COc1c(O)c(CC=C(C)C)c(O)c2c(=O)c3cccc(O)c3n(C)c12` [GLYCOCITRINE-IV], for which the half-maximal inhibitory concentration (IC50) in series [1] stood at 2.5 µM; in series [2], 2.5 µM; in series [3] it was 2 µM; in series [4], 2.3 µM. In addition, the CC50 at 24 h in series [5] was found to be 0.71 µM. For the same molecule, the CC50 at 72 h in series [6] came to 5.3 µM. In addition, the results for the Ratio in series [7] and in series [8] were 0.3 and 2.1, respectively.
